Reference: ChEMBL document CHEMBL5724801, “EUbOPEN Chemogenomics Library - Multiplex” (2024)
Where “and” joins values, the source holds several entries; their conditions need not be identical. Identical values can stand only once.

Tested on: Fibroblast
Assay: Multiplex assay against human fibroblast
Assay type: toxicity, cell-based
How it was run: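 Tubulin, mitochondrial-mass and membrane-permeability phenotypes are per cents of healthy-nucleus cells. Cells were gated by CellPathfinder machine learning into Hoechst high-intensity objects or normal cells, normal cells into healthy, pyknosed or fragmented nuclei, and pyknosed cells into mitotic or apoptotic. Before that, live cells stained at seeding with Hoechst33342, BioTracker Green Microtubule Cytoskeleton Dye, MitoTracker Red and Annexin V Alexa Fluor 680 were imaged on a CQ1 microscope at 37°C and 5% CO2 after compound addition.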

[1] = 12 h, 1 µM, compound concentration 1 uM
[2] = 12 h, 10 µM, compound concentration 10 uM
[3] = 24 h, 1 µM, compound concentration 1 uM
[4] = 24 h, 10 µM, compound concentration 10 uM
[5] = 48 h, 1 µM, compound concentration 1 uM
[6] = 48 h, 10 µM, compound concentration 10 uM

Structure (SMILES): Cc1nc2ccc(Oc3ccc(F)cc3)cc2c(=O)n1C[C@H]1CCCN(C(C)C)C1.Cl
- Population Apoptotic (%) [1]: 34% and 44%
- Population Fragmented Nuclei (%) [1]: 19% and 24%
- Population Healthy Nuclei (%) [1]: 67% and 47%
- Population Hoechst High Intensity Objects (%) [1]: 5% and 9%
- Population Mitochondria Different-Phenotype (%) [1]: 4% and 8%
- Population Mitotic Cells (%) [1]: 65% and 55%
- Population Normal (%) [1]: 94% and 90%
- Population Pyknosed Nuclei (%) [1]: 13% and 29%
- Population Tubulin-Different-Phenotype (%) [1]: 31% and 70%
- Total Cell Count [1]: 184 and 111
- Population Apoptotic (%) [2]: 53% and 61%
- Population Fragmented Nuclei (%) [2]: 19% and 36%
- Population Healthy Nuclei (%) [2]: 61% and 44%
- Population Hoechst High Intensity Objects (%) [2]: 4% and 3%
- Population Membrane Permeable-Phenotype (%) [2]: 1% and 5%
- Population Mitochondria Different-Phenotype (%) [2]: 22% and 25%
- Population Mitotic Cells (%) [2]: 46% and 38%
- Population Normal (%) [2]: 95% and 96%
- Population Pyknosed Nuclei (%) [2]: 19%
- Population Tubulin-Different-Phenotype (%) [2]: 88% and 80%
- Total Cell Count [2]: 241 and 205
- Population Apoptotic (%) [3]: 66% and 38%
- Population Fragmented Nuclei (%) [3]: 17% and 29%
- Population Healthy Nuclei (%) [3]: 68% and 50%
- Population Hoechst High Intensity Objects (%) [3]: 3% and 7%
- Population Mitochondria Different-Phenotype (%) [3]: 6% and 17%
- Population Mitotic Cells (%) [3]: 33% and 61%
- Population Normal (%) [3]: 96% and 92%
- Population Pyknosed Nuclei (%) [3]: 13% and 20%
- Population Tubulin-Different-Phenotype (%) [3]: 30% and 73%
- Total Cell Count [3]: 186 and 112
- Population Apoptotic (%) [4]: 67% and 54%
- Population Fragmented Nuclei (%) [4]: 27% and 30%
- Population Healthy Nuclei (%) [4]: 58% and 52%
- Population Hoechst High Intensity Objects (%) [4]: 3% and 6%
- Population Membrane Permeable-Phenotype (%) [4]: 0% and 1%
- Population Mitochondria Different-Phenotype (%) [4]: 27% and 29%
- Population Mitotic Cells (%) [4]: 32% and 45%
- Population Normal (%) [4]: 96% and 93%
- Population Pyknosed Nuclei (%) [4]: 13% and 17%
- Population Tubulin-Different-Phenotype (%) [4]: 84% and 87%
- Total Cell Count [4]: 290 and 187
- Population Apoptotic (%) [5]: 66% and 42%
- Population Fragmented Nuclei (%) [5]: 25% and 36%
- Population Healthy Nuclei (%) [5]: 66% and 44%
- Population Hoechst High Intensity Objects (%) [5]: 3% and 5%
- Population Membrane Permeable-Phenotype (%) [5]: 0% and 6%
- Population Mitotic Cells (%) [5]: 33% and 57%
- Population Normal (%) [5]: 96% and 94%
- Population Pyknosed Nuclei (%) [5]: 8% and 19%
- Population Tubulin-Different-Phenotype (%) [5]: 33% and 68%
- Total Cell Count [5]: 184 and 105
- Population Apoptotic (%) [6]: 66% and 68%
- Population Fragmented Nuclei (%) [6]: 23% and 33%
- Population Healthy Nuclei (%) [6]: 65% and 53%
- Population Hoechst High Intensity Objects (%) [6]: 9% and 3%
- Population Membrane Permeable-Phenotype (%) [6]: 0% and 2%
- Population Mitochondria Different-Phenotype (%) [6]: 20% and 19%
- Population Mitotic Cells (%) [6]: 33% and 32%
- Population Normal (%) [6]: 90% and 96%
- Population Pyknosed Nuclei (%) [6]: 10% and 12%
- Population Tubulin-Different-Phenotype (%) [6]: 85%
- Total Cell Count [6]: 290 and 201

Structure (SMILES): CN1CC[C@@]23CCCC[C@@H]2[C@@H]1Cc1ccc(O)cc13.O=C(O)C(O)C(O)C(=O)O
- Population Apoptotic (%) [1]: 6.98% and 13.16%
- Population Fragmented Nuclei (%) [1]: 5.26% and 4.9%
- Population Healthy Nuclei (%) [1]: 69.59% and 79.59%
- Population Hoechst High Intensity Objects (%) [1]: 0%
- Population Membrane Permeable-Phenotype (%) [1]: 1.68% and 2.05%
- Population Mitochondria Different-Phenotype (%) [1]: 8.4% and 8.21%
- Population Mitotic Cells (%) [1]: 93.02% and 86.84%
- Population Normal (%) [1]: 100%
- Population Pyknosed Nuclei (%) [1]: 25.15% and 15.51%
- Population Tubulin-Different-Phenotype (%) [1]: 15.97% and 20.51%
- Total Cell Count [1]: 171 and 245
- Population Apoptotic (%) [2]: 8.2% and 12.82%
- Population Fragmented Nuclei (%) [2]: 8.77% and 7.24%
- Population Healthy Nuclei (%) [2]: 64.47% and 79.31%
- Population Hoechst High Intensity Objects (%) [2]: 0%
- Population Membrane Permeable-Phenotype (%) [2]: 2.72% and 2.17%
- Population Mitochondria Different-Phenotype (%) [2]: 6.12% and 5.65%
- Population Mitotic Cells (%) [2]: 91.8% and 87.18%
- Population Normal (%) [2]: 100%
- Population Pyknosed Nuclei (%) [2]: 26.75% and 13.45%
- Population Tubulin-Different-Phenotype (%) [2]: 14.29% and 18.26%
- Total Cell Count [2]: 228 and 290
- Population Apoptotic (%) [3]: 13.16% and 10.71%
- Population Fragmented Nuclei (%) [3]: 6.63% and 3.19%
- Population Healthy Nuclei (%) [3]: 72.38% and 85.66%
- Population Hoechst High Intensity Objects (%) [3]: 0%
- Population Membrane Permeable-Phenotype (%) [3]: 0% and 2.79%
- Population Mitochondria Different-Phenotype (%) [3]: 9.92% and 5.12%
- Population Mitotic Cells (%) [3]: 86.84% and 89.29%
- Population Normal (%) [3]: 100%
- Population Pyknosed Nuclei (%) [3]: 20.99% and 11.16%
- Population Tubulin-Different-Phenotype (%) [3]: 17.56% and 14.88%
- Total Cell Count [3]: 181 and 251
- Population Apoptotic (%) [4]: 17.74% and 18.92%
- Population Fragmented Nuclei (%) [4]: 9.16% and 7.39%
- Population Healthy Nuclei (%) [4]: 68.13% and 79.58%
- Population Hoechst High Intensity Objects (%) [4]: 0%
- Population Membrane Permeable-Phenotype (%) [4]: 2.15% and 2.21%
- Population Mitochondria Different-Phenotype (%) [4]: 5.38% and 4.42%
- Population Mitotic Cells (%) [4]: 82.26% and 81.08%
- Population Normal (%) [4]: 100%
- Population Pyknosed Nuclei (%) [4]: 22.71% and 13.03%
- Population Tubulin-Different-Phenotype (%) [4]: 19.89% and 17.7%
- Total Cell Count [4]: 273 and 284
- Population Apoptotic (%) [5]: 30.77% and 40%
- Population Fragmented Nuclei (%) [5]: 9.57% and 5.1%
- Population Healthy Nuclei (%) [5]: 84.21% and 89.02%
- Population Hoechst High Intensity Objects (%) [5]: 0%
- Population Membrane Permeable-Phenotype (%) [5]: 0.57% and 3.52%
- Population Mitotic Cells (%) [5]: 69.23% and 60%
- Population Normal (%) [5]: 100%
- Population Pyknosed Nuclei (%) [5]: 6.22% and 5.88%
- Population Tubulin-Different-Phenotype (%) [5]: 6.82% and 14.54%
- Total Cell Count [5]: 209 and 255
- Population Apoptotic (%) [6]: 15.38% and 35.29%
- Population Fragmented Nuclei (%) [6]: 6.34% and 8.95%
- Population Healthy Nuclei (%) [6]: 88.81% and 85.62%
- Population Hoechst High Intensity Objects (%) [6]: 0%
- Population Membrane Permeable-Phenotype (%) [6]: 0.84% and 4.1%
- Population Mitochondria Different-Phenotype (%) [6]: 6.72% and 1.87%
- Population Mitotic Cells (%) [6]: 84.62% and 64.71%
- Population Normal (%) [6]: 100%
- Population Pyknosed Nuclei (%) [6]: 4.85% and 5.43%
- Population Tubulin-Different-Phenotype (%) [6]: 7.56% and 19.4%
- Total Cell Count [6]: 268 and 313
